SENP8 block-1: SENP8 protease inhibition; Q96LD8; purified SENP8, Z-RLRGG-aminoluciferin cleavage, luminescence; inhibition, % at 10 µM; actives 1.2% (n = 330,000); AID 2540; in the data active = inhibition above about 50%
SENP6 inh: blocks the human protease SENP6. Q9GZR1. Recombinant SENP6 catalytic domain, aminoluciferin luminescence. inhibition, % at 10 µM. actives 1.8% (n = 330,000). AID 2599;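 active = inhibition above about 50% at the single tested dose, limit read from the data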;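 also: plate controls were DMSO wells with enzyme for no effect and DMSO wells lacking enzyme for full effect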
SENP1 inh: SENP1 (human) catalytic domain inhibition; Q9P0U3; recombinant SENP1 catalytic domain, CyPet-SUMO1-YPet FRET cleavage; inhibition, % at 10 µM; actives 0.21% (n = 360,000);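 active = inhibition at least 30% at 10 µM, raw YFP signal under a set limit, fluorescence ratio 0.5 to 1.5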;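 also: 0% = enzyme with DMSO and 100% = no enzyme wells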
Target sequence (Q9P0U3 419-644 limits assumed): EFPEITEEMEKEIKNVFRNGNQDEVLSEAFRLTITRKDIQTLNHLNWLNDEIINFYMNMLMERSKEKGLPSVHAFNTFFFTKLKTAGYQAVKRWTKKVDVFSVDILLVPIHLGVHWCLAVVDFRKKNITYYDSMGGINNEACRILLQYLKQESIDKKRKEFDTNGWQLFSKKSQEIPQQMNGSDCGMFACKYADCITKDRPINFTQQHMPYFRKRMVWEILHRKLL
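Assay system: hSENP1 catalytic domain, recombinant. Amount: SENP1 enzyme, 20 pM final. Schedule: 50 min reaction, RT, dark. Technique: FRET, CFP and YFP emission. Control set: no-enzyme wells low, DMSO-plus-enzyme wells high control.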
SENP8 block-2: SENP8 (human) protease inhibition. Q96LD8. recombinant SENP8, Nedd8 substrate fluorescence. inhibition, % at 20 µM. actives 0.64% (n = 360,000); in the data active = inhibition mostly above about 40%, no sharp cut-off; inactive = mostly below about 27%
SENP7 block: inhibitors of human SENP7 protease. recombinant SENP7, Z-RLRGG-aminoluciferin luminescence, 40 min. inhibition, % at 5 µM. actives 1.5% (n = 330,000). AID 434973;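 active = inhibition above about 50% at the single test dose, limit read from the data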;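 also: plate controls were DMSO with enzyme for no effect and no enzyme buffer wells for full effect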
SENP8 conf: human SENP8 inhibition, confirmed. shares compounds with SENP7 block. Recombinant SENP8, Z-RLRGG-aminoluciferin luminescence, 60 min. inhibition, % at 12.5 µM. actives 40% (n = 6,200). AID 488912;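 active = mean inhibition across replicates above about 50%, limit read from the data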
SENP6 confirm: human SENP6 inhibition, confirmed | recombinant SENP6, Z-RLRGG-aminoluciferin luminescence | AID 488915 | inhibition, % at 12.5 µM | actives 58% (n = 6,200) | shares compounds with SENP7 block
SENP7 conf: confirmation of human SENP7 protease inhibitors. shares compounds with SENP7 block. recombinant SENP7, Z-RLRGG-aminoluciferin luminescence, 40 min. inhibition, % at 12.5 µM. actives 69% (n = 6,200)
Casp3 SENP sel: inhibits human caspase-3 in SENP selectivity test | inhibition, % at 12.5 µM | actives 60% (n = 6,200) | shares compounds with SENP7 block | purified caspase-3, Z-DEVD-aminoluciferin luminescence, 60 min;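 active = mean inhibition above about 50%, limit read from the data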;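 also: plate controls were enzyme with DMSO for no effect and wells without caspase-3 for full effect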
Target sequence (P42574 28-227 limits assumed): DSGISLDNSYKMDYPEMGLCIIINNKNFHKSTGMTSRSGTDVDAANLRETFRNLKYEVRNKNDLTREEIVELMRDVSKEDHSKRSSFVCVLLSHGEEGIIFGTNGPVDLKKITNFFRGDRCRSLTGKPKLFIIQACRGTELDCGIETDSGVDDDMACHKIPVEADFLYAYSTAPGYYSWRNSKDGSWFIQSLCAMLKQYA
Luc interf: luminescence interference (SENP counter-screen); Pre-incubated SENP8/Z-RLRGG-aminoluciferin, luciferase luminescence interference; AID 488919; shares compounds with SENP7 block; inhibition, % at 12.5 µM; actives 39% (n = 6,200);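 active = mean inhibition above about 50% when retested at one dose, limit read from the data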;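 also: plate controls were DMSO wells with completed reaction for no effect and substrate without enzyme for full effect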
An asterisk follows results filed as active. Compounds with a hit are over-represented: about 2.5% of the library has one in this group of screens.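 The calls were made as follows, unless noted: active = mean inhibition above about 50% in the one-dose retest (limit read from the data); inactive = the rest.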

`CCOc1ccc(NS(=O)(=O)c2ccc(OCC(=O)N3CCCC3)cc2)cc1` gave SENP8 block-1 6.8, SENP6 inh -32.0, SENP1 inh 0.1, SENP8 block-2 10.6, SENP7 block 91.2*, SENP8 conf 7.8, SENP6 confirm 6.3, SENP7 conf 8.9, Casp3 SENP sel 3.6 and Luc interf 3.7.
CCOC(=O)Cc1csc(N/N=C\c2ccccc2OC)n1 was read as SENP8 block-1 26.0, SENP6 inh 67.7*, SENP1 inh -15.1, SENP8 block-2 -187.8, SENP7 block 45.4, SENP8 conf 57.5*, SENP6 confirm 53.9*, SENP7 conf 79.4*, Casp3 SENP sel 41.6 and Luc interf 54.8*.
`Cc1ccc2nc(N3C(=O)C(O)=C(C(=O)c4ccco4)C3c3cccs3)sc2c1` (stereo not given) gave SENP8 block-1 52.6*, SENP6 inh 74.2*, SENP1 inh -62.7, SENP8 block-2 -61.6, SENP7 block 45.9, SENP8 conf 6.8, SENP6 confirm 10.0, SENP7 conf 29.0, Casp3 SENP sel 37.5 and Luc interf 15.3.
Screening CC(C)c1ccc2oc(-c3ccc(NC(=O)c4ncn[nH]4)cc3)nc2c1 returned SENP8 block-1 21.7, SENP6 inh 34.9, SENP1 inh -3.5, SENP8 block-2 -265.7 and SENP7 block 16.3.
For CN(C)S(=O)(=O)c1ccc(NC(=O)c2ccccn2)cc1 the results were SENP8 block-1 -12.8, SENP6 inh -7.4, SENP1 inh 3.1, SENP8 block-2 13.9 and SENP7 block 21.6.
COc1cccc(-c2cc3nc(-c4ccccc4)cc(=O)n3[nH]2)c1 was read as SENP8 block-1 85.0*, SENP6 inh 87.3*, SENP1 inh -6.0, SENP8 block-2 -328.2, SENP7 block 51.5*, SENP8 conf -8.6, SENP6 confirm 84.7*, SENP7 conf 78.9*, Casp3 SENP sel 84.0* and Luc interf 16.0.
`Oc1c(Br)cc(Br)c2cccnc12` gave SENP1 inh 2.8 and SENP8 block-2 19.4.
Screening Cc1ccc(NC(=S)NCc2ccco2)c(C)c1 returned SENP8 block-1 3.3, SENP6 inh -7.1, SENP1 inh -2.2, SENP8 block-2 13.8 and SENP7 block 2.8.
CCCOc1ccc(-c2nnc(-c3ccco3)o2)cc1 was read as SENP8 block-1 78.4*, SENP6 inh -7.6, SENP1 inh 1.0, SENP8 block-2 -193.1, SENP7 block 87.4*, SENP8 conf 4.3, SENP6 confirm 45.2, SENP7 conf 59.1*, Casp3 SENP sel 46.3 and Luc interf 15.4.
For COc1cc(NC(=O)n2ncc3cc(Cl)ccc32)cc(OC)c1 the results were SENP8 block-1 54.1*, SENP6 inh 38.0, SENP1 inh -0.2, SENP8 block-2 22.8, SENP7 block 28.4, SENP8 conf -24.2, SENP6 confirm -1.2, SENP7 conf 18.4, Casp3 SENP sel 19.7 and Luc interf -11.3.
`COc1ccc(NC(=O)n2ncc3cc(Cl)ccc32)cc1OC` gave SENP8 block-1 45.7, SENP6 inh 60.3*, SENP1 inh 1.4, SENP8 block-2 29.7, SENP7 block 25.8, SENP8 conf 20.4, SENP6 confirm 59.2*, SENP7 conf 36.3, Casp3 SENP sel 33.5 and Luc interf 20.8.
O=C(NS(=O)(=O)Oc1ccccc1F)OC[C@@H]1CCCN2CCCCC12 (stereo not given in full) was read as SENP8 block-1 -0.8, SENP6 inh -22.6, SENP1 inh 1.3, SENP8 block-2 17.8 and SENP7 block 1.4.
Screening Nc1ccc2ncccc2c1 returned SENP8 block-1 36.8, SENP6 inh 43.0, SENP1 inh 0.8, SENP8 block-2 -208.0 and SENP7 block 9.4.
COC/C=C/C1=CC2=CC(=O)C(C)(OC(=O)c3cnc4ccccc4n3)C(=O)C2=CN1Cc1ccc(OC)cc1 (stereo not given) was read as SENP8 block-1 3.0, SENP6 inh 16.0, SENP1 inh -25.5, SENP8 block-2 36.7 and SENP7 block 5.7.
For CC1=NN(C(N)=S)C(=O)C1N=Nc1cccc(C)c1 (stereo not given) the results were SENP8 block-1 60.5*, SENP6 inh 1.4, SENP1 inh 3.8, SENP8 block-2 30.2, SENP7 block 54.2*, SENP8 conf 12.7, SENP6 confirm 9.5, SENP7 conf 11.7, Casp3 SENP sel 8.1 and Luc interf 4.2.
`O=C(N/N=C/c1cccs1)c1n[nH]c2c1CCCC2` gave SENP8 block-1 84.0*, SENP6 inh 88.9*, SENP1 inh -0.4, SENP8 block-2 22.8, SENP7 block 91.8*, SENP8 conf 7.1, SENP6 confirm 89.4*, SENP7 conf 99.5*, Casp3 SENP sel 96.4* and Luc interf 54.4*.
`O=C(Nc1ccccc1)Nc1cccc(NC(=O)Nc2ccccc2)c1F` gave SENP8 block-1 -4.7, SENP6 inh -12.5, SENP1 inh 2.8, SENP8 block-2 10.5 and SENP7 block 0.8.
Screening Cc1cccc(C)c1NC(=O)NC1(C(=O)NCC2CCCO2)CCCCC1 (stereo not given) returned SENP8 block-1 -9.7, SENP6 inh -18.5, SENP1 inh 1.4, SENP8 block-2 20.5 and SENP7 block -4.8.
For Cc1ccc(-n2c(C)cc(C3=NNC(=NC4CC4)SC3)c2C)cc1C the results were SENP8 block-1 56.0*, SENP6 inh 42.2, SENP1 inh -2.8, SENP8 block-2 0.9, SENP7 block 0.2, SENP8 conf 82.3*, SENP6 confirm 83.5*, SENP7 conf 92.9*, Casp3 SENP sel 73.7* and Luc interf 53.4*.
O=C(COc1ccc2c(c1)oc(=O)c1ccccc12)NCCCN1CCOCC1 was read as SENP8 block-1 -2.1, SENP6 inh 10.5, SENP1 inh 4.6, SENP8 block-2 -320.9 and SENP7 block 10.6.
Cc1ccc(S(=O)(=O)N2CC(CO)=CCC2c2ccccc2)cc1 (stereo not given) was read as SENP1 inh 4.3 and SENP8 block-2 26.9.
CCCCNC(=O)c1cn(-c2ccc(OCC)cc2)c(=O)c2cc(OC)c(OC)cc12 was read as SENP8 block-1 5.8, SENP6 inh -2.7, SENP1 inh 6.0, SENP8 block-2 -7.9 and SENP7 block -3.0.
NS(=O)(=O)c1ccc(CCNc2ccn3nc(-c4cccc(C(F)(F)F)c4)cc3n2)cc1 was read as SENP1 inh -12.5 and SENP8 block-2 -461.7.

Source: PubChem (Sanford-Burnham Center for Chemical Genomics)
